Measurements from ChEMBL document CHEMBL1121910, “N-(Methanesulfonyl)-16-phenoxyprostaglandincarboxamides: tissue-selective, uterine stimulants” (1981).

Key:
Canis familiaris [1] = assay: Compound versus PGE-2 (0.1 ug/kg, iv) was tested for effects on blood pressure in anesthetized dogs; Depressor; type: functional, Canis lupus familiaris
Procedure, shortened: (§1)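 Anesthetized dogs responsive to PGE2 (at least two per compound); iv dosing. Blood pressure threshold dose expressed relative to PGE2 reference at 0.1 μg/kg iv; direction noted as depressor (−) or pressor (+).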

Cavia porcellus [2] = species: Cavia porcellus; assay: Relative spasmogenic potency in an in vitro guinea pig uteri assay.; type: functional
Cavia porcellus [3] = assay: Percent protection against histamine-induced bronchoconstriction in conscious guinea pig.; type: functional; design: concentration or dose not given beside the values
Cavia porcellus [4] = assay: Relative ability to cause abortion in conscious guinea pigs compared to PGE-2.; type: functional
Mus musculus [5] = assay: Relative potency of compound versus PGE-2 (0.3-3.0mg/mL, iv)for induction of diarrhoea in conscious mice; type: functional
Procedure, shortened: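 Groups of six conscious mice, iv. Relative potency was estimated from concentration-response curves for diarrhea induction against PGE2 given at 0.3–3.0 mg/kg iv.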

Rattus norvegicus = assay: Relative potency (50 ug/kg) for inhibition of pentagastrin-stimulated gastric acid secretion in anesthetized rats; type: functional, Stomach
Canis familiaris [6] = assay: Compound versus PGE-2 (0.1 ug/kg, iv) was tested for effects on blood pressure in anesthetized dogs; type: functional, Canis lupus familiaris; procedure, shortened: as §1
Mus musculus [7] = assay: Relative potency of compound versus PGE-2 (0.3-3.0mg/mL, iv) for induction of diarrhoea in conscious mice; Depressor; type: functional
Mus musculus [8] = assay: Relative potency of compound versus PGE-2 (0.3-3.0mg/mL, iv) for induction of diarrhoea in conscious mice; NE = no effect at one tenth the minimum effective dose for PGE-2; type: functional, organism-based
Canis familiaris [9] = assay: Compound versus PGE-2 (0.1 ug/kg, iv) was tested for effects on blood pressure in anesthetized dogs; Pressor; type: functional, Canis lupus familiaris; procedure, shortened: as §1
Mus musculus [10] = assay: Relative potency of compound versus PGE-2 (0.3-3.0mg/mL, iv) for induction of diarrhoea in conscious mice; NE = no effect at 10 times the ED50 for PGE-2; type: functional, organism-based

Structure (SMILES) | Relative threshold dose (Canis familiaris [1]) | Relative potency (Cavia porcellus [2]) | Protection (Cavia porcellus [3]) [%] | Relative potency (Cavia porcellus [4]) | Relative potency (Mus musculus [5]) | Relative potency (Rattus norvegicus) | Relative potency (Canis familiaris [1]) | Relative potency (Canis familiaris [6]) | Relative potency (Mus musculus [7]) | Relative potency (Mus musculus [8]) | Relative threshold dose (Canis familiaris [9]) | Relative potency (Mus musculus [10])
CS(=O)(=O)NC(=O)CCC/C=C\C[C@H]1C(=O)C=CC1/C=C/[C@@H](O)COc1ccccc1 (stereo not given in full) | 2.5 | 0.2 | 9 | <100 | 10 | 200 | – | – | – | – | – | –
CS(=O)(=O)NC(=O)CCC/C=C\C[C@H]1C(=O)C[C@@H](O)[C@@H]1/C=C/[C@@H](O)COc1ccccc1 [SULPROSTONE] | – | 115 | 10 | 3000 | – | 450 | 0.5 | – | – | – | – | –
CS(=O)(=O)NC(=O)CCC/C=C\C[C@H]1C(=O)C[C@@H](O)C1/C=C/[C@@H](O)CCc1ccccc1 (stereo not given in full) | – | 75 | 0 | <100 | – | – | – | 2.5 | 2.5 | – | – | –
Cc1cccc(OC[C@H](O)/C=C/C2[C@H](O)CC(=O)[C@@H]2C/C=C\CCCC(=O)NS(C)(=O)=O)c1 (stereo not given in full) | – | 4 | 44 | <1000 | – | 125 | 0.5 | – | – | No effect | – | –
CCCCC[C@H](O)/C=C/[C@H]1[C@H](O)CC(=O)[C@@H]1C/C=C\CCCC(=O)O [DINOPROSTONE] | – | 100 | 100 | 100 | 100 | 100 | – | – | – | – | – | –
CS(=O)(=O)NC(=O)CCC/C=C\C[C@H]1C(=O)C[C@@H](O)C1/C=C/[C@@H](O)COc1cccs1 (stereo not given in full) | – | 50 | 28 | 300 | – | – | – | 0.5 | – | – | – | –
CS(=O)(=O)NC(=O)CCC/C=C\C[C@H]1C(=O)C[C@@H](O)C1/C=C/[C@@H](O)COc1cccc(C(F)(F)F)c1 (stereo not given in full) | – | 0.5 | 16 | <100 | – | – | – | <0.5 | – | No effect | – | –
CS(=O)(=O)NC(=O)CCC/C=C\C[C@H]1C(=O)C[C@@H](O)C1/C=C/[C@@H](O)COc1cccc(Cl)c1 (stereo not given in full) | – | 46 | 28 | 1000 | – | 140 | – | – | – | – | – | –
CCCCC(C)(C)[C@H](O)/C=C/C1[C@H](O)CC(=O)[C@@H]1C/C=C\CCCC(=O)O (stereo not given in full) | 10 | 33 | 41 | <100 | 5300 | 400 | – | – | – | – | – | –
CS(=O)(=O)NC(=O)CCC/C=C\C[C@@H]1C(/C=C/[C@@H](O)COc2ccccc2)[C@H](O)C[C@@H]1O (stereo not given in full) | – | 10 | 3 | 1000 | – | – | – | 10 | – | – | – | –
O=C(O)CCC/C=C\C[C@H]1C(=O)C[C@@H](O)C1/C=C/[C@@H](O)COc1ccccc1 (stereo not given in full) | 10 | 75 | 9 | 300 | 150 | 530 | – | – | – | – | – | –
CS(=O)(=O)NC(=O)CCC/C=C\C[C@H]1C(=O)C[C@@H](O)C1/C=C/[C@@H](O)COc1ccc(F)cc1 (stereo not given in full) | – | 120 | 3 | 3000 | – | – | – | – | – | – | – | –
CCS(=O)(=O)NC(=O)CCC/C=C\C[C@H]1C(=O)C[C@@H](O)C1/C=C/[C@@H](O)COc1ccccc1 (stereo not given in full) | – | 85 | 9 | 3000 | – | – | 1 | – | – | – | – | –
CS(=O)(=O)NC(=O)CCC/C=C\CC1=C(/C=C/[C@@H](O)COc2ccccc2)CCC1=O | – | 1.2 | 0 | <100 | 60 | 80 | – | – | – | – | 10 | –
COc1ccc(OC[C@H](O)/C=C/C2[C@H](O)CC(=O)[C@@H]2C/C=C\CCCC(=O)NS(C)(=O)=O)cc1 (stereo not given in full) | – | 10 | 13 | < 1000 | – | 600 | – | <0.5 | – | – | – | –
O=C(CCC/C=C\C[C@H]1C(=O)C[C@@H](O)C1/C=C/[C@@H](O)COc1ccccc1)NS(=O)(=O)c1ccccc1 (stereo not given in full) | – | 5 | 13 | 1000 | – | 370 | – | <0.5 | – | – | – | –
COc1cccc(OC[C@H](O)/C=C/C2[C@H](O)CC(=O)[C@@H]2C/C=C\CCCC(=O)NS(C)(=O)=O)c1 (stereo not given in full) | – | 1 | 25 | <1000 | – | 0 | – | <0.5 | – | – | – | No effect
CS(=O)(=O)NC(=O)CCC/C=C\C[C@H]1C(=O)C[C@@H](O)C1/C=C/[C@@H](O)COc1ccc(Cl)cc1 (stereo not given in full) | – | 90 | 9 | 10000 | – | 1200 | 0.5 | – | – | – | – | –
